ChEMBL document CHEMBL1817572, “New, potent, selective, and short-acting peptidic V1a receptor agonists” (J Med Chem, 2011)
Bridge positions count the residues as written; N and C are the ends. Square brackets hold non-standard residues; d marks the D form. Peptide text beside a SMILES is read from it. * marks the point of attachment. Ala(2-furyl) = N[C@@H](Cc1ccco1)C(=O)O; Orn(iPr) = CC(C)NCCC[C@H](N)C(=O)O; 2Thi = N[C@@H](Cc1cccs1)C(=O)O; Aad = N[C@@H](CCCC(=O)O)C(=O)O; Cha = N[C@@H](CC1CCCCC1)C(=O)O; NH(3-hydroxypropyl) = OCCCN*; Orn = NCCC[C@H](N)C(=O)O; Dab = NCC[C@H](N)C(=O)O

Experiments:
[1] = molecular target: Vasopressin V1a/V2 (Homo sapiens) (UniProt P30518+P37288); assay: Selectivity ratio of EC50 for human vasopressin V2 receptor to EC50 for human vasopressin V1a receptor
[2] = molecular target: T1, Vasopressin V1a receptor (Homo sapiens, UniProt P37288); assay: Agonist activity at recombinant human vasopressin V1a receptor expressed in HEK293 cells by luciferase reporter gene assay; type: functional, cell-based; conditions: read-out: EC50
Target sequence in this assay (P37288 whole entry): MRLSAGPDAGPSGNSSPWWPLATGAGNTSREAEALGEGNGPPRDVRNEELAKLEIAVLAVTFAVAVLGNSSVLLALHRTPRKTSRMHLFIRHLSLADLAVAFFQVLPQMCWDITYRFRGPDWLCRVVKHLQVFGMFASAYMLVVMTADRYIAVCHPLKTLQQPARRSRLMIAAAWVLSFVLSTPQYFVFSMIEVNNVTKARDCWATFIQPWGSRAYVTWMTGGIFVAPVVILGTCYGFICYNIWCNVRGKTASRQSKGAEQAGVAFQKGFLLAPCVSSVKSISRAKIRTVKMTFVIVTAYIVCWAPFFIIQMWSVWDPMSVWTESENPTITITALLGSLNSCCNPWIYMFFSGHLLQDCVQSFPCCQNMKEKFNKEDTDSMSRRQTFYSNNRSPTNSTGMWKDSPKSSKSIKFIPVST

[3] = molecular target: T2, Vasopressin V1b receptor (Homo sapiens, UniProt P47901); assay: Agonist activity at recombinant human vasopressin V1b receptor expressed in Flp-In-293 cells by luciferase reporter gene assay; type: functional, cell-based; conditions: read-out: EC50
T2 sequence (P47901 whole entry): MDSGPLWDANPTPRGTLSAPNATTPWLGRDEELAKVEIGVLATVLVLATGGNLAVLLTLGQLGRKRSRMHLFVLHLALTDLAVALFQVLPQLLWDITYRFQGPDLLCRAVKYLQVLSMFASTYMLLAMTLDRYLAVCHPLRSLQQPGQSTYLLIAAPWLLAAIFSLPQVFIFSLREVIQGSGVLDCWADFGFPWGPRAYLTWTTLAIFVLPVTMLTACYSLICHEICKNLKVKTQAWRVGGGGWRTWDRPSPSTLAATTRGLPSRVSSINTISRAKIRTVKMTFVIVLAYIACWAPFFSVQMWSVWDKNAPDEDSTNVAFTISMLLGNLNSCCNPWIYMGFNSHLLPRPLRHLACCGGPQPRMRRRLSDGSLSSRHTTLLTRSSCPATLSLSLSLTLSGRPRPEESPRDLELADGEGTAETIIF
Procedure, shortened: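 Reporter gene assays in HEK293 cells transiently cotransfected with V1a (human or rat) or human V2 receptor vector plus NFAT-luciferase (V1a) or CRE-luciferase (V2) reporter; V1b in Flp-In-293 stably expressing receptor, OT in CHO-K1 stably expressing receptor, both transiently transfected with NFAT-luciferase. Two days post-transfection, peptides added for 5 h at 37 °C, lysis with luciferin, luminescence read.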

[4] = molecular target: T3, Vasopressin V2 receptor (Homo sapiens, UniProt P30518); assay: Agonist activity at recombinant human vasopressin V2 receptor expressed in HEK293 cells by luciferase reporter gene assay; type: functional, cell-based
[5] = molecular target: T4, Oxytocin receptor (Homo sapiens, UniProt P30559); assay: Agonist activity at human OT receptor expressed in CHO-K1 cells by luciferase reporter gene assay; type: functional, cell-based
T4 sequence (P30559 whole entry): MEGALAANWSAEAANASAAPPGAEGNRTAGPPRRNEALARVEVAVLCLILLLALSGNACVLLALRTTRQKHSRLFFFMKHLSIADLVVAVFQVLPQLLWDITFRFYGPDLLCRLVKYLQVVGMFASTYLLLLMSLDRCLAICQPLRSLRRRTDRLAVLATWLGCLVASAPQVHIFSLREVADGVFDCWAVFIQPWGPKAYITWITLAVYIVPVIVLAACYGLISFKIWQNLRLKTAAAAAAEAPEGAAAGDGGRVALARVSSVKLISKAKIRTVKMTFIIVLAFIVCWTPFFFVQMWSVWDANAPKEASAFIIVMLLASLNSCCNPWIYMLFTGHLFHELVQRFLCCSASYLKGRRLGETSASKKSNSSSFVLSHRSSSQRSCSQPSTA

[6] = species on record: Homo sapiens; assay: Selectivity ratio of EC50 for human vasopressin V1b receptor to EC50 for human vasopressin V1a receptor
[7] = species on record: Homo sapiens; assay: Selectivity ratio of EC50 for human oxytocin receptor to EC50 for human vasopressin V1a receptor
[8] = molecular target: Vasopressin V1a receptor (Rattus norvegicus, UniProt P30560); assay: Agonist activity at recombinant rat vasopressin V1a receptor expressed in HEK293 cells by luciferase reporter gene assay; type: functional, cell-based; conditions: read-out: EC50
[9] = test system: Rattus norvegicus; assay: Vasoconstriction in Wistar rat assessed as assessed as decay in vasopressive duration of action at 2 nmol/kg, iv bolus measured over 10 sec interval; type: functional
Procedure, shortened: (§1)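 Fasted male Wistar rats (206–340 g) under isoflurane, then thiobutabarbital 150 mg/kg ip, ventilated, 37–38 °C, with carotid pressure and jugular dosing. Dibenamine 1.8 mg/rat iv pretreatment. Sequence: iv boluses (0.5 mL/kg) of heparinized vehicle, then two reference doses of 0.1 nmol/kg, then two test doses; one matches the reference diastolic pressure rise. Relative duration = reference decay rate / test decay rate; mean ± SEM.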

[10] = molecular target: T1, Vasopressin V1a receptor; assay: Partial agonist activity at recombinant human vasopressin V1a receptor expressed in HEK293 cells by luciferase reporter gene assay; type: functional, cell-based
Procedure, shortened: (§2)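 Same luciferase reporter systems (OT in stable CHO-K1, V1b in stable Flp-In-293, each with transient NFAT-luciferase; V1a in HEK293 with NFAT-luciferase, V2 in HEK293 with CRE-luciferase). Peptides added for 5 h at 37 °C two days post-transfection, luminescence read. Partial agonism means efficacy <70%.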
Target sequence in this assay (P37288 whole entry, looked up): as the sequence (P37288 whole entry) above

[11] = molecular target: T3, Vasopressin V2 receptor; assay: Partial agonist activity at recombinant human vasopressin V2 receptor expressed in HEK293 cells by luciferase reporter gene assay; type: functional, cell-based; procedure, shortened: as §2
[12] = test system: Rattus norvegicus; assay: Vasoconstriction in Wistar rat assessed as assessed as decay in vasopressive duration of action at 0.2 nmol/kg, iv bolus measured over 10 sec interval; type: functional
[13] = test system: Rattus norvegicus; assay: Vasoconstriction in Wistar rat assessed as assessed as decay in vasopressive duration of action at 0.6 nmol/kg, iv bolus measured over 10 sec interval; type: functional; procedure, shortened: as §1
[14] = test system: Rattus norvegicus; assay: Vasoconstriction in Wistar rat assessed as decay in vasopressive duration of action at 1 nmol/kg, iv bolus measured over 10 sec interval; type: functional; procedure, shortened: as §1

Sequence of Vasopressin V1a receptor (Rattus norvegicus, UniProt P30560) (P30560 whole entry): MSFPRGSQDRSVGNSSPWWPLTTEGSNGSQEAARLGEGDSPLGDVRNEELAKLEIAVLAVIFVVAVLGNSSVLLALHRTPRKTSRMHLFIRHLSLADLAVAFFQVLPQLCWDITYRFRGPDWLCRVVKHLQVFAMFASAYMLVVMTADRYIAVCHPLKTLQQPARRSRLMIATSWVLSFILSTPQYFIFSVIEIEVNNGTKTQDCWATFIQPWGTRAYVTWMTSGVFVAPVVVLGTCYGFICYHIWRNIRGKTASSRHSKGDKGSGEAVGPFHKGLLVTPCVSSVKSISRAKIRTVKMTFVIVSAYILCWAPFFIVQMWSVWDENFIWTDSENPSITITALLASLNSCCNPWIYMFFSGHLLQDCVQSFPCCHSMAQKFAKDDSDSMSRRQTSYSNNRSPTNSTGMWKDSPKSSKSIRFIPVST
T3 sequence (P30518 whole entry): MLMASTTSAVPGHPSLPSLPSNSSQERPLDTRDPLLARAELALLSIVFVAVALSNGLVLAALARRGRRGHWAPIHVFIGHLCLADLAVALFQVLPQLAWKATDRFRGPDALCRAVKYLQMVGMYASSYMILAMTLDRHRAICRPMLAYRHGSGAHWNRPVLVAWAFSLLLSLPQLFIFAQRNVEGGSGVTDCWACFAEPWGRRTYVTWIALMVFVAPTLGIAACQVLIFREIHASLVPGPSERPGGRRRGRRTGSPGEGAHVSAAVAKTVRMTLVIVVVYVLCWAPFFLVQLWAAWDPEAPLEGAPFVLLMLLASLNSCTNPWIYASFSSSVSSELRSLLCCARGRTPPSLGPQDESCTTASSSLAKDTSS
Sequence of Vasopressin V1a/V2 (Homo sapiens) (P30518 whole entry, looked up): as the sequence (P30518 whole entry) above
Sequence of Vasopressin V1a/V2 (Homo sapiens) (P37288 whole entry, looked up): as the sequence (P37288 whole entry) above

| Ratio EC50 [1] | EC50 [2] [nM] | EC50 [3] [nM] | EC50 ([4]; hek293, read-out: EC50) [nM] | EC50 ([4]; read-out: pEC50 (converted)) [nM] | EC50 ([5]; cho-k1, read-out: EC50) [nM] | EC50 ([5]; read-out: pEC50 (converted)) [nM] | Ratio EC50 [6] | Ratio EC50 [7] | EC50 [8] [nM] | EC50 ([4]; read-out: EC50) [nM] | Efficacy [11] [%] | EC50 ([5]; read-out: EC50) [nM] | Compound | Time [9] [unitless ratio] | Efficacy [10] [%] | Time [12] [min] | Time [13] [unitless ratio] | Time [14] [unitless ratio] |
| --- | --- | --- | --- | --- | --- | --- | --- | --- | --- | --- | --- | --- | --- | --- | --- | --- | --- | --- |
| > 4700 | 2.1 | 19 | > 10000 | > 10000 | > 10000 | > 10000 | 9 | > 4700 | 2.7 |  |  |  | CC[C@H](C)[C@@H]1NC(=O)[C@H](Cc2ccccc2)NC(=O)[C@@H](N)CSSC[C@@H](C(=O)N2CCC[C@H]2C(=O)N[C@@H](CCCN)C(=O)NCC(N)=O)NC(=O)[C@H](CC(N)=O)NC(=O)[C@H](CC(=O)NCCCO)NC1=O (H-CFID(NH(3-hydroxypropyl))NCP[Orn]G-NH2; disulfide 1-6) | 1.7 |  |  |  |  |
| 1700 | 0.9 | 46 |  |  | > 10000 | > 10000 | 51 | > 11000 | 0.34 | 1600 | < 70 |  | CC[C@H](C)[C@@H]1NC(=O)[C@H](Cc2ccccc2)NC(=O)[C@@H](N)CSSC[C@@H](C(=O)N2CCC[C@H]2C(=O)N[C@@H](CCCN)C(=O)NCC(N)=O)NC(=O)[C@H](CC(N)=O)NC(=O)[C@H](CCCC(N)=O)NC1=O (H-CFI[Aad](NH2)NCP[Orn]G-NH2; disulfide 1-6) | 3.4 | < 70 |  |  |  |
| 3000 | 0.25 | 8 |  |  | > 10000 | > 10000 | 32 | > 40000 | 2.1 | 760 |  |  | CC[C@H](C)[C@@H]1NC(=O)[C@H](CC2CCCCC2)NC(=O)[C@@H](N)CSSC[C@@H](C(=O)N2CCC[C@H]2C(=O)N[C@@H](CCN)C(=O)NCC(N)=O)NC(=O)[C@H](CC(N)=O)NC(=O)[C@H](CCC(N)=O)NC1=O (H-C[Cha]IQNCP[Dab]G-NH2; disulfide 1-6) | 3.1 |  |  |  |  |
| 560 | 0.69 | 370 |  |  |  |  | 530 | 150 | 0.32 | 390 | < 70 | 110 | CC[C@H](C)[C@@H]1NC(=O)[C@H](Cc2cccs2)NC(=O)[C@@H](N)CSSC[C@@H](C(=O)N2CCC[C@H]2C(=O)N[C@@H](CCCNC(C)C)C(=O)NCC(N)=O)NC(=O)[C@H](CC(N)=O)NC(=O)[C@H](CCC(N)=O)NC1=O (H-C[2Thi]IQNCP[Orn(iPr)]G-NH2; disulfide 1-6) |  |  |  | 2.7 |  |
| 360 | 2.6 | 570 |  |  |  |  | 210 | 100 | 0.62 | 950 |  | 260 | CC[C@H](C)[C@@H]1NC(=O)[C@H](Cc2ccco2)NC(=O)[C@@H](N)CSSC[C@@H](C(=O)N2CCC[C@H]2C(=O)N[C@@H](CCCNC(C)C)C(=O)NCC(N)=O)NC(=O)[C@H](CC(N)=O)NC(=O)[C@H](CCC(N)=O)NC1=O (H-C[Ala(2-furyl)]IQNCP[Orn(iPr)]G-NH2; disulfide 1-6) |  |  |  |  | 1.5 |

| Compound | Ratio EC50 [1] | EC50 [2] [nM] | EC50 [3] [nM] | EC50 ([4]; hek293, read-out: EC50) [nM] | EC50 ([4]; read-out: pEC50 (converted)) [nM] | EC50 ([5]; cho-k1, read-out: EC50) [nM] | EC50 ([5]; read-out: pEC50 (converted)) [nM] | Ratio EC50 [6] | Ratio EC50 [7] | EC50 [8] [nM] | EC50 ([4]; read-out: EC50) [nM] | Efficacy [11] [%] | EC50 ([5]; read-out: EC50) [nM] | Time [9] [unitless ratio] | Efficacy [10] [%] | Time [12] [min] | Time [13] [unitless ratio] | Time [14] [unitless ratio] |
| --- | --- | --- | --- | --- | --- | --- | --- | --- | --- | --- | --- | --- | --- | --- | --- | --- | --- | --- |
| CC[C@H](C)[C@@H]1NC(=O)[C@H](Cc2ccccc2)NC(=O)[C@@H](N)CSSC[C@@H](C(=O)N2CCC[C@H]2C(=O)N[C@@H](CCCNC(C)C)C(=O)NCC(N)=O)NC(=O)[C@H](CC(N)=O)NC(=O)[C@H](CCC(N)=O)NC1=O (H-CFIQNCP[Orn(iPr)]G-NH2; disulfide 1-6) | 760 | 0.38 | 44 |  |  |  |  | 110 | 86 | 0.13 | 290 | < 70 | 33 |  | < 70 | 2.3 |  |  |
